PostGolgi ctrl: growth inhibition of yeast control strain, primary screen, counter-screen for post-Golgi transport modulator project; inhibition, % at 10 µM; 98,000 compounds, 5% hits; efflux-deficient yeast background strain, growth absorbance A615, 16 h
PostGolgi yeast: phenotypic screen on post-Golgi transport, primary screen; post-Golgi transport phenotypic cell assay; 98,000 compounds, 0.9% hits; inhibition, % at 10 µM;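 also: yeast cells grown in 1536-well plates; yeast grown about 18 h at 30C before absorbance read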
EphB4 antag: EphB4-ephrin-B2 interaction antagonists, primary screen, biochemical, TNYL-RAW peptide probe, fluorescence polarization; EphB4 LBD / TNYL-RAW-Alexa532 peptide; inhibition, % at 7 µM; 97,000 compounds, 0.15% hits;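 active = inhibition above the screen-wide mean inhibition plus 3 SD, cut at about 15% in these data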;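 also: 0% = DMSO wells and 100% = excess unlabeled TNYL-RAW peptide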
Target sequence (P54760 whole entry, looked up, the tested form may be a part): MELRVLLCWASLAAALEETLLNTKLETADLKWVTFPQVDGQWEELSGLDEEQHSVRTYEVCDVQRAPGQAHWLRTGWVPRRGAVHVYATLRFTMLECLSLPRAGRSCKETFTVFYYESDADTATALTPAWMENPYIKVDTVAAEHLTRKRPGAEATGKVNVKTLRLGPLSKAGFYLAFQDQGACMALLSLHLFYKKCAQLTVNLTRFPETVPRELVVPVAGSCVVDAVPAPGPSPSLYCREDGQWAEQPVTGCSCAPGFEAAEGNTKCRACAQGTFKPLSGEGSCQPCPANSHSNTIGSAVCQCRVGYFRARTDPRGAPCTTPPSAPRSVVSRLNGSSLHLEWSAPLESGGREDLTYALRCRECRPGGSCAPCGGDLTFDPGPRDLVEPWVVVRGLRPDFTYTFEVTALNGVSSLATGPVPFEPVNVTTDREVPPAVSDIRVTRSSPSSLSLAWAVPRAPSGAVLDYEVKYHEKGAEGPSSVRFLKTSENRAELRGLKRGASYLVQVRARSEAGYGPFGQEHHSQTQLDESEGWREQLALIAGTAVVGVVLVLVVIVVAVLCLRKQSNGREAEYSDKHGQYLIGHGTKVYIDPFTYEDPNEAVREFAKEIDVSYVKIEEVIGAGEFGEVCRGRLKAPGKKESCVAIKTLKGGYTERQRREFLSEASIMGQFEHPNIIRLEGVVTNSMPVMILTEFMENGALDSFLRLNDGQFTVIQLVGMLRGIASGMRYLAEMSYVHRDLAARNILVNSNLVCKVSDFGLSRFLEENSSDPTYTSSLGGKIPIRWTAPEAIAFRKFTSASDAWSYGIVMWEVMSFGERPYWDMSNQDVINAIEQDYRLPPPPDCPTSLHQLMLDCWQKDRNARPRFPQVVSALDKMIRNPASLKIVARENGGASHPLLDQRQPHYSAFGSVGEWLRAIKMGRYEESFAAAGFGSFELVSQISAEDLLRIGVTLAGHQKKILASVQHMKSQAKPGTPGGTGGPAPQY
Ecoli tolC: growth inhibitors of E. coli tolC mutant, primary screen, strain BW25113 ΔtolC::kan, 384-well; 65,000 compounds, 2.2% hits; growth inhibition, % at 10 µM (by protocol); OD615;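 active = growth inhibition at or above a cutoff equal to the mean over every tested compound plus 3 SD, cut at about 60% in these data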;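 also: growth measured after 20 h incubation at 37 °C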
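Test system – E. coli BW25113 ΔtolC::kan, tolC deletion mutant strain · Detection – OD at 615 nm · Buffer or medium – LB with kanamycin 50 µg/mL · Times – 20 h compound exposure of bacteria at 37 °C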
E coli WT exp: growth inhibitors of wild-type E. coli, primary screen, strain BW25113, expanded library, OD600 | OD600 absorbance | growth inhibition, % at 100 µM | 98,000 compounds, 0.15% hits | AID 710, 2007;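 active = growth inhibition above about 50% at one test dose, limit read from the data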;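 also: growth measured after 20 h incubation at 37 °C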
* = called active by the depositor; nt = no result shown. In the library only some 6% were active in any assay of this set; here they are far more common. Rule as the data show it, unless noted: active = inhibition above about 30%; inactive = the rest.

SMILES	PostGolgi ctrl	PostGolgi yeast	EphB4 antag	Ecoli tolC	E coli WT exp
CC(=O)Nc1nnc(-c2ccc3c(c2)CCCC3)o1	0	-9	0	2	4
CC(C)c1ccc(C2C3CSCC=C3C(C#N)=C(N)C2(C#N)C#N)cc1 (centres undefined)	-2	74*	-4	nt	7
O/N=C/c1cc(Br)cc(Br)c1OCc1ccccc1	58*	3	-2	nt	0
CCOC(=O)C1=C(COc2ccc(F)cc2Cl)NC(=O)NC1c1cc(C)ccc1C (centres undefined)	30*	1	-2	nt	-9
C=CCC(CC=C)(NC(=O)c1ccccc1C)c1ccccc1	8	16	3	nt	-10
CC(C)COn1c(=S)[nH]c2ccccc2c1=O	38*	1	1	nt	-3
COCCn1c(SCC(=O)Nc2ncc(C)s2)nc2sc3c(c2c1=O)CCC3	9	4	5	-13	-10
Oc1c(-c2cc(-c3ccco3)[nH]n2)ccc2ccccc12	9	2	-4	10	-8
Cc1cccc(Oc2ncnc3oc(-c4ccccc4)cc23)c1C	10	-7	1	nt	-4
COC(=O)C1=CN(CC2CCCO2)C=C(C(=O)OC)C1c1ccccc1C(F)(F)F (centres undefined)	11	-5	3	nt	5
COc1ccc(-c2[nH]ncc2Oc2ccccc2OC)c(O)c1	19	6	-2	99*	8
CNC(=S)N1N=C(c2ccc(C)cc2)CC1c1ccc(Br)cc1 (centres undefined)	35*	-9	4	nt	-18
O=c1c2ccccc2nc2n1C(CSc1ccc(Br)cc1)CN2 (centres undefined)	-5	21	5	nt	5
CC(CCc1ccccc1)NC(=O)CSc1nc(N)cc(N)n1 (centres undefined)	-6	20	-1	-9	4
N#Cc1cc2c(nc1SCc1cccc(Cl)c1)CCCCC2	-2	-2	-2	nt	-3
COc1ccc(OC)c(-n2c(-c3cc(-c4ccc(F)cc4)n[nH]3)n[nH]c2=S)c1	-2	-3	-2	nt	7
CC(C)C(=O)Nc1nc(-c2ccccc2)ns1	nt	nt	3	nt	nt
CC(C)(C)C(=O)Nc1ccccc1C(=O)Nc1ccccn1	nt	nt	-5	nt	nt
Oc1ccc(Cl)cc1-c1cc(-c2ccccc2Cl)[nH]n1	nt	nt	4	nt	nt
CCN1CCN(S(=O)(=O)c2cc(OC)ccc2OC)CC1	1	9	0	-3	5
CCN1CCCC1CNC(=O)C(=O)Nc1ccc(OC)cc1 (centres undefined)	42*	-18	8	nt	0
CCn1c(SCC(=O)N(C(C)C)C(C)C)nnc1-c1cc2ccccc2cc1O	46*	2	0	15	4
Cc1cc(NCC(C)C)n2ncnc2n1	7	11	-5	nt	6
Cc1ccccc1-c1cc(-c2ccccc2O)on1	12	-3	-6	nt	4
CCOC(=O)C1=C(C)NC(SCC(N)=O)=C(C#N)C1c1cccs1 (centres undefined)	5	-7	12	nt	22
SMILES	PostGolgi ctrl	PostGolgi yeast	EphB4 antag	Ecoli tolC	E coli WT exp
Cc1cccc(-n2ncc3c(N(CCO)CCO)ncnc32)c1	9	6	nt	-4	-1
O=C1CCCc2nc(N3CCN(c4ccccc4)CC3)ncc21	8	-6	-6	-8	-7
C=CCn1c(SCc2ccc(C(=O)Nc3ccccc3)cc2)nnc1-c1ccccc1	29	11	-9	nt	-8
O=C(CN(C(=O)CCC(=O)Nc1nccs1)c1ccc(F)cc1)NCc1ccco1	32*	0	6	-18	-2
CCCOC(=O)c1ccc(Oc2c(-c3ccc(O)cc3O)n[nH]c2C)cc1	38*	1	9	100*	15
Cc1ccc(NC(=O)c2ccc(-c3nn(C)c(=O)c4ccccc34)cc2)c(C)c1	41*	-4	-1	nt	-15
O=C(/C=C/c1c(Cl)cccc1Cl)Nc1ccncc1	92*	51*	-1	nt	-5
Cc1ccc(-c2nn(-c3ccccc3)cc2CSC(=N)N)cc1	27	9	6	nt	98*
O=C(c1ccc(COc2ccccc2Cl)o1)N1CCN(Cc2ccc3c(c2)OCO3)CC1	27	-5	18*	52	-6
COc1ccc(N(C)C(=O)CCS(=O)(=O)c2cccc3nonc23)c(OC)c1	34*	-1	-3	12	-12
Cc1cc(Cl)ccc1OCc1nc(-c2ccc(O)cc2)n[nH]1	96*	5	1	29	31
O=C1C(Nc2ccccc2)=C(N2CCCCC2)C(=O)c2ccccc21	9	10	5	nt	5
CC1CCCC/C1=N\NS(=O)(=O)c1ccc(Br)cc1 (centres undefined)	4	2	-2	nt	-2
O=C(Nc1cccc(Cl)c1)ON=C1c2ccccc2-c2ccccc21	23	0	5	nt	5
Cc1ccc(C)c(Cn2nnc3c(=O)[nH]c(C4CCN(C(=O)c5cccs5)CC4)nc32)c1	6	-4	-1	64*	2
C=CCn1c(SCC(N)=O)nnc1-c1cccc(Br)c1	18	-6	4	2	1
CN1C(=O)C2(OCC(COc3ccc(Cl)cc3)O2)c2ccccc21 (centres undefined)	17	-2	-4	71*	-8
CCN(CC)c1ccc(NC(=O)OC)cc1	-1	8	-1	nt	2
COc1ccc2oc(=O)c(C(=O)N3CCN(C45CC6CC(CC(C6)C4)C5)CC3)cc2c1	nt	nt	nt	-1	nt
CCOc1cc(S(=O)(=O)N2CC=C(c3ccc(F)cc3)CC2)c(OCC)cc1-n1cnnn1	101*	0	7	6	-22
CCOC(=O)c1c(C)[nH]c(C(=O)OCC(=O)N2c3ccccc3CC2C)c1C (centres undefined)	-5	-8	2	4	4
COc1ccc(/C=N/n2c(-c3cccs3)n[nH]c2=S)cc1	40*	2	-2	nt	2
Cc1cc(C(=O)N/N=C/c2cccc([N+](=O)[O-])c2)c(C)o1	11	-6	-6	nt	-9
O=C(CSc1ncnc2sc3c(c12)CCCC3)c1ccccc1	nt	nt	1	nt	nt
C=CCn1c(N)c(C(=O)Nc2ccccc2)c2nc3ccccc3nc21	37*	10	nt	5	-13
COC(=O)c1[nH]c2ccccc2c1NC(=O)CNC1CCCCC1	1	7	4	0	3
Cc1nc2cc(NS(=O)(=O)c3c(C)c(C)cc(C)c3C)ccc2s1	nt	nt	-2	nt	nt
Cc1ccc(-c2nnc(SCC(=O)N3CC(C)CC(C)C3)o2)cc1C (centres undefined)	15	2	nt	97*	-8
COc1ccc(OC)c(C(=O)COC(=O)c2cc(C)oc2C)c1	12	-10	5	61*	-4

High-throughput results as filed in PubChem BioAssay.
